An excerpt weighted towards active compounds, which were near 3.2% of everything screened.
DAX1 inh-1 = NR0B1 (DAX1) inhibition; P51843; HEK293 Gal4-DAX1 luciferase reporter, luminescence; inhibition, % at 6.75 µM; hit rate 0.99% among 340,000; AID 504766;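 active = inhibition above the mean over all tested compounds plus 3 SD, cut at about 4.2% in these data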;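 also: 0% = DAX1-transfected cells with DMSO and 100% = empty-vector control cells with DMSO; inhibition shows as a rise in luminescence from relieved DAX1 repression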
NR2E3 ag-1 = agonists of human NR2E3 nuclear receptor. Q9Y5X4. CHO-S Gal4-NCOR/VP16-NR2E3 two-hybrid, luciferase. inhibition of corepressor binding, % at 3.98 µM. hit rate 0.35% among 360,000;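 active = inhibition above the mean of all tested compounds plus 3 SD, cut at about 70% in these data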;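 also: 0% = DMSO with NR2E3 transfected cells and 100% = cells lacking NR2E3 construct; higher means lower luciferase signal from less NR2E3 corepressor binding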
Target sequence (Q9Y5X4 whole entry, looked up, the tested form may be a part): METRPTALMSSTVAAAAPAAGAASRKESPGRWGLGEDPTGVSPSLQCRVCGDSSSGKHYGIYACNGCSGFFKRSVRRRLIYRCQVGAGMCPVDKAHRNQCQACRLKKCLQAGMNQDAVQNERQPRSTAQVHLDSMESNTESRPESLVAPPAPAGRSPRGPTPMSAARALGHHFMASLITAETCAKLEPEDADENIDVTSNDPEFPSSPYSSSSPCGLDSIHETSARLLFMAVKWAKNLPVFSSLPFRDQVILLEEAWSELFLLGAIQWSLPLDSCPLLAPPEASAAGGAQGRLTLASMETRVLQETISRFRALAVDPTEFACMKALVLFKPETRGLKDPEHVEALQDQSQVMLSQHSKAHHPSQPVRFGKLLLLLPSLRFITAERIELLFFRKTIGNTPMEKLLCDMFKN
DAX1 inh-2 = DAX1 (NR0B1) inhibition, primary screen; hit rate 1.1% among 370,000; AID 652010; HEK293T StAR-luciferase reporter, SF-1/DAX-1 repression relief; inhibition, % at 6.8 µM;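 active = inhibition above the mean over all tested compounds plus 3 SD, cut at about 3.6% in these data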;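 also: 0% = DAX-1 cells with DMSO and 100% = cells lacking DAX-1 with DMSO; higher inhibition means more luminescence from relief of DAX-1 repression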
NR2E3 ag-2 = agonists of human nuclear receptor NR2E3 | Q9Y5X4 | GST-NR2E3/biotin-RetCOR TR-FRET, 1536-well | inhibition of corepressor binding, % at 4.78 µM | hit rate 0.12% among 320,000 | AID 2300;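 active = percent inhibition above the cutoff of mean plus 3 SD of all tested compounds, set per screening campaign, cut at about 20% in these data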;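 also: 0% = DMSO wells and 100% = biotin wells as full block of FRET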
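system = GST-tagged NR2E3 plus biotinylated RetCOR corepressor | input = 1.35 nM GST-NR2E3 | also added = 7 nM biotin-RetCOR | schedule = 5 h incubation at 4 °C | measured by = TR-FRET with europium anti-GST and streptavidin-D2, 340 nm excitation | read-out = percent loss of FRET ratio relative to control wells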
SMARCA2 act = increases SMARCA2 function in MMTV reporter cells; MG213 cells, MMTV-luciferase reporter, dexamethasone, overnight; activation, % at 9.1 µM; hit rate 1% among 370,000; AID 652017; in the data active = activation above about 7.8%;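 also: 0% = vehicle wells and 100% = reference activator wells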
GASC-1 inh = blocks human GASC-1 demethylase activity; Q9H3R0; GST-JMJD2C(1-420) H3K9me3 demethylation, DELFIA europium; inhibition, % at 2.35 µM; hit rate 0.069% among 330,000;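 active = more than half of a compound's replicate wells show inhibition beyond 50%, single wells judged on their own value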;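 also: signal counts dimethyl H3K9 product captured on neutravidin plate; 0% = median of DMSO wells and 100% = 0.3 times that DMSO median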
Numbers without * were called inactive; / = no result given; ! = not active in a repeat.

SMILES	DAX1 inh-1	NR2E3 ag-1	DAX1 inh-2	NR2E3 ag-2	SMARCA2 act	GASC-1 inh
Nc1nc2ccccc2n1C(=O)c1ccc(F)cc1	-3	-99	3.9*	-2	2	9
O=C(O)CCSc1ncnc2sc(-c3ccccc3)cc12	0	31	-2	-1	-11	-4
CC1CC(C)CN(C(=O)c2cccc(N3C(=O)c4ccccc4C3=O)c2)C1 (stereo not drawn)	0	11	4.3*	-1	-4	-2
CC(C)C(=O)Nc1cccc(NC(=S)NC(=O)c2cccs2)c1	0	-35	4.1*	-1	3	-12
Cc1ccccc1CNC(=S)OC1CCC12CCC(c1ccccc1)CC2 (stereo not drawn)	/	/	0	/	2	/
Cc1ccc2nc3ccc(N4CCN(C)CC4)nn3c(=O)c2c1	3	-79	4.3*	2	6	15
O=C(/C=C\Nc1cccc(F)c1)c1cccs1	3	-140	3.6*	-2	5	6
COc1ccc(CNC(=O)CSc2nc3c([nH]2)c(=O)n(C)c(=O)n3C)cc1	/	/	0	/	-6	/
Cc1cc(Br)cc(C)c1OCC(=O)NNC(=O)c1cccs1	0	1	-2	0	0	-15
O=C(CSc1nnc(CNC(=O)c2cccs2)o1)c1ccc(Cl)cc1	0	-6	-2	-2	-5	5
Cc1ccc(CSc2ncn(-c3ccccc3)n2)cc1	4.2*	-41	0	-2	3	4
CCCCOc1ccc(-n2nc(C)cc2C)nn1	4.7*	-28	2	2	3	-13
CC1CCC2(CC1)CCN(CCCOC(=O)Nc1ccc3c(c1)OCO3)C2=O (stereo not drawn)	/	/	-1	/	-2	/
Cn1nc(-c2ccc(Cl)cc2)c2cc(C(=O)NCCN3CCOCC3)sc21	7.5*	-4	1	-2	1	-7
Cc1c(C(=O)NC2CCCc3ccccc32)oc2ccc(S(=O)(=O)N3CCOCC3)cc12 (stereo not drawn)	5.8*	-36	-1	-1	-3	-11
O=C(Nc1ccc2c(c1)OCO2)N1CCC(c2nc3ccc(Cl)cc3[nH]2)CC1	/	/	-1	/	-2	/
N#C/C(=C(\O)Cc1ccccc1)c1nc2ccccc2[nH]1	2	10	-1	1	1	-1
C=CCn1c(C)cc(C(=O)CN2NS(=O)(=O)c3ccccc3C2=O)c1C	5.4*	-108	3	0	4	/
O=C(CCN1C(=O)c2cccc3cccc(c23)C1=O)Nc1ccccc1	1	-20	0	-1	7.9*	1
COCc1cn(-c2cccc(-c3noc4c3C(=O)N(CC(=O)N3CCOCC3)CC4)c2)nn1	/	/	1	/	0	/
CC(=O)Nc1ccc(NC(=O)C2CCCN2C(=O)Nc2ccc(F)c([N+](=O)[O-])c2)cc1 (stereo not drawn)	4.9*	4	1	1	-2	1
COc1ccccc1CC(=O)NNS(=O)(=O)c1ccc([N+](=O)[O-])cc1	6.1*	3	-1	0	-1	-2
Cc1ccc2nc(-c3ccccc3O)c(Nc3ccc4c(c3)OCCO4)n2c1	0	-4	0	-2	-1	132
Cc1c(C(=O)Oc2ccc(Cl)cc2)n(C)oc1=O	0	0	0	0	4	-11
COc1ccc(C(=O)COC(=O)c2ccccc2O)c(OC)c1	1	-91	3.9*	4	5	-1
SMILES	DAX1 inh-1	NR2E3 ag-1	DAX1 inh-2	NR2E3 ag-2	SMARCA2 act	GASC-1 inh
COC(=O)c1ccc(NC(=O)c2ccccc2C(=O)Nc2ccc(C(=O)OC)cc2)cc1	2	8	0	-21	1	4
CN(C)c1cccc2c1c(NC(=O)Nc1ccccc1)nn2C	4.3*	10	-1	-4	-7	4
CCOC(=O)[C@@]12CN(C(=O)OC(C)(C)C)CC=C1N(Cc1ccc(OC)cc1)C(=O)[C@H]2CC(=O)NCc1cccc2ccccc12	/	/	0	/	-3	/
Cc1cccc(NC(=O)c2onc3c2CCCC3)n1	-4	-117	4.1*	-5	2	-3
Fc1ccc(N2CCN(C3=Nc4ccccc4Sc4ccccc43)CC2)cc1	/	/	-1	/	-7	/
Cc1cc(NC(=O)c2noc3c2CCc2ccccc2-3)no1	0	-42	1	4	0	27

Compound activity: PubChem, several laboratories
